“And” between values parts separate entries of the source, which are not always exact repeats. Equal values may be shown once.
Key:
Fibroblast = assay: Multiplex assay against human fibroblast; assay type: toxicity, cell-based
Procedure, shortened: (§1)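 Hoechst33342, BioTracker Green Microtubule Cytoskeleton Dye, MitoTracker Red and Annexin V Alexa Fluor 680 were added to live cells at seeding, and imaging on a CQ1 microscope at 37°C and 5% CO2 followed compound addition. Gating by CellPathfinder machine learning separated cells into Hoechst high-intensity objects or normal cells, then normal cells into healthy, pyknosed or fragmented nuclei, then pyknosed cells into mitotic or apoptotic. Per cents of healthy-nucleus cells are reported for the tubulin, mitochondrial-mass and membrane-permeability phenotypes.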

U2OS = assay: Multiplex assay against U2OS; assay type: toxicity, cell-based; details: human; procedure, shortened: as §1
[1] = 24 h, 10 µM, compound concentration 10 uM
[2] = 48 h, 1 µM, compound concentration 1 uM
[3] = 48 h, 10 µM, compound concentration 10 uM
[4] = 12 h, 1 µM, compound concentration 1 uM
[5] = 12 h, 10 µM, compound concentration 10 uM
[6] = 24 h, 1 µM, compound concentration 1 uM

In the case of `CCCCCN1C(=O)C2(COc3cc4c(cc32)OCO4)c2ccccc21` (stereo not drawn), the “Population Fragmented Nuclei (%)” value (Fibroblast; [1]) is reported as 8.78% and 2.37%, the “Population Healthy Nuclei (%)” value (Fibroblast; [1]) is reported as 70.24% and 84.19% and the “Population Hoechst High Intensity Objects (%)” value (Fibroblast; [1]) is reported as 0%. The “Population Membrane Permeable-Phenotype (%)” value (Fibroblast; [1]) was 1.39% and 0.94%, the “Population Mitochondria Different-Phenotype (%)” value (Fibroblast; [1]) was 13.19% and 12.21% and the “Population Mitotic Cells (%)” value (Fibroblast; [1]) was 95.35% and 91.18%. The “Population Normal (%)” value (Fibroblast; [1]) was 100%, the “Population Pyknosed Nuclei (%)” value (Fibroblast; [1]) was 20.98% and 13.44% and the “Population Tubulin-Different-Phenotype (%)” value (Fibroblast; [1]) was 42.36% and 37.09%. For the same molecule, the “Total Cell Count” value (Fibroblast; [1]) was 205 and 253, the “Population Fragmented Nuclei (%)” value (Fibroblast; [2]) was 11.57% and 4.05% and the “Population Healthy Nuclei (%)” value (Fibroblast; [2]) was 82.41% and 89.64%. The “Population Hoechst High Intensity Objects (%)” value (Fibroblast; [2]) was 0%, the “Population Membrane Permeable-Phenotype (%)” value (Fibroblast; [2]) was 1.12% and 3.02% and the “Population Mitotic Cells (%)” value (Fibroblast; [2]) was 92.31% and 64.29%. The “Population Normal (%)” value (Fibroblast; [2]) was 100%, the “Population Pyknosed Nuclei (%)” value (Fibroblast; [2]) was 6.02% and 6.31% and the “Population Tubulin-Different-Phenotype (%)” value (Fibroblast; [2]) was 5.62% and 14.07%. The “Total Cell Count” value (Fibroblast; [2]) was 216 and 222, the “Population Apoptotic (%)” value (Fibroblast; [3]) was 37.5% and 23.53% and the “Population Fragmented Nuclei (%)” value (Fibroblast; [3]) was 7.32% and 3.05%. For the same molecule, the “Population Healthy Nuclei (%)” value (Fibroblast; [3]) was 84.88% and 90.46%, the “Population Hoechst High Intensity Objects (%)” value (Fibroblast; [3]) was 0% and the “Population Membrane Permeable-Phenotype (%)” value (Fibroblast; [3]) was 1.15% and 2.95%. For the same molecule, the “Population Mitochondria Different-Phenotype (%)” value (Fibroblast; [3]) was 15.52% and 5.91%, the “Population Mitotic Cells (%)” value (Fibroblast; [3]) was 62.5% and 76.47% and the “Population Normal (%)” value (Fibroblast; [3]) was 100%. For the same molecule, the “Population Pyknosed Nuclei (%)” value (Fibroblast; [3]) was 7.8% and 6.49%, the “Population Tubulin-Different-Phenotype (%)” value (Fibroblast; [3]) was 16.09% and 33.76% and the “Total Cell Count” value (Fibroblast; [3]) was 205 and 262. For the same molecule, the “Population Apoptotic (%)” value (U2OS; [4]) was 29.41% and 64%, the “Population Fragmented Nuclei (%)” value (U2OS; [4]) was 1.7% and 1.92% and the “Population Healthy Nuclei (%)” value (U2OS; [4]) was 87.47% and 82.05%. For the same molecule, the “Population Hoechst High Intensity Objects (%)” value (U2OS; [4]) was 0%, the “Population Membrane Permeable-Phenotype (%)” value (U2OS; [4]) was 0.49% and 3.91% and the “Population Mitochondria Different-Phenotype (%)” value (U2OS; [4]) was 0.24% and 7.81%. The “Population Mitotic Cells (%)” value (U2OS; [4]) was 70.59% and 36%, the “Population Normal (%)” value (U2OS; [4]) was 100% and the “Population Pyknosed Nuclei (%)” value (U2OS; [4]) was 10.83% and 16.03%. For the same molecule, the “Population Tubulin-Different-Phenotype (%)” value (U2OS; [4]) was 0.49% and 0%, the “Population Apoptotic (%)” value (U2OS; [5]) was 35.71% and 31.82% and the “Population Fragmented Nuclei (%)” value (U2OS; [5]) was 1.52% and 0%. For the same molecule, the “Population Healthy Nuclei (%)” value (U2OS; [5]) was 91.37% and 84.93%, the “Population Hoechst High Intensity Objects (%)” value (U2OS; [5]) was 0% and the “Population Membrane Permeable-Phenotype (%)” value (U2OS; [5]) was 1.94% and 4.84%. For the same molecule, the “Population Mitotic Cells (%)” value (U2OS; [5]) was 64.29% and 68.18%, the “Population Normal (%)” value (U2OS; [5]) was 100% and the “Population Pyknosed Nuclei (%)” value (U2OS; [5]) was 7.11% and 15.07%. For the same molecule, the “Population Tubulin-Different-Phenotype (%)” value (U2OS; [5]) was 2.22% and 2.42%, the “Total Cell Count” value (U2OS; [5]) was 394 and 146 and the “Population Apoptotic (%)” value (U2OS; [6]) was 41.07% and 40%. The “Population Fragmented Nuclei (%)” value (U2OS; [6]) was 1.74% and 2.44%, the “Population Healthy Nuclei (%)” value (U2OS; [6]) was 89.42% and 80.49% and the “Population Hoechst High Intensity Objects (%)” value (U2OS; [6]) was 0%. The “Population Membrane Permeable-Phenotype (%)” value (U2OS; [6]) was 0.88% and 2.42%, the “Population Mitochondria Different-Phenotype (%)” value (U2OS; [6]) was 0% and 7.27% and the “Population Mitotic Cells (%)” value (U2OS; [6]) was 58.93% and 60%. For the same molecule, the “Population Normal (%)” value (U2OS; [6]) was 100%, the “Population Pyknosed Nuclei (%)” value (U2OS; [6]) was 8.85% and 17.07% and the “Population Tubulin-Different-Phenotype (%)” value (U2OS; [6]) was 0.18% and 1.82%. For the same molecule, the “Population Apoptotic (%)” value (U2OS; [1]) was 23.33% and 32.14%, the “Population Fragmented Nuclei (%)” value (U2OS; [1]) was 2.09% and 1.2% and the “Population Healthy Nuclei (%)” value (U2OS; [1]) was 86.5% and 81.93%. For the same molecule, the “Population Hoechst High Intensity Objects (%)” value (U2OS; [1]) was 0%, the “Population Membrane Permeable-Phenotype (%)” value (U2OS; [1]) was 1.1% and 8.09% and the “Population Mitotic Cells (%)” value (U2OS; [1]) was 76.67% and 67.86%. For the same molecule, the “Population Normal (%)” value (U2OS; [1]) was 100%, the “Population Pyknosed Nuclei (%)” value (U2OS; [1]) was 11.41% and 16.87% and the “Population Tubulin-Different-Phenotype (%)” value (U2OS; [1]) was 2.42% and 3.68%. The “Population Apoptotic (%)” value (U2OS; [2]) was 40.17% and 47.5%, the “Population Fragmented Nuclei (%)” value (U2OS; [2]) was 3.56% and 1.97% and the “Population Healthy Nuclei (%)” value (U2OS; [2]) was 86.74% and 86.8%. The “Population Hoechst High Intensity Objects (%)” value (U2OS; [2]) was 0%, the “Population Membrane Permeable-Phenotype (%)” value (U2OS; [2]) was 0.86% and 1.29% and the “Population Mitochondria Different-Phenotype (%)” value (U2OS; [2]) was 0% and 3.56%. The “Population Mitotic Cells (%)” value (U2OS; [2]) was 59.83% and 52.5%, the “Population Normal (%)” value (U2OS; [2]) was 100% and the “Population Pyknosed Nuclei (%)” value (U2OS; [2]) was 9.69% and 11.24%. The “Population Tubulin-Different-Phenotype (%)” value (U2OS; [2]) was 0.38% and 0.97%, the “Population Apoptotic (%)” value (U2OS; [3]) was 41.89% and 71.05% and the “Population Fragmented Nuclei (%)” value (U2OS; [3]) was 2.63% and 1.47%. The “Population Healthy Nuclei (%)” value (U2OS; [3]) was 89.58% and 84.56%, the “Population Hoechst High Intensity Objects (%)” value (U2OS; [3]) was 0% and the “Population Membrane Permeable-Phenotype (%)” value (U2OS; [3]) was 0.71% and 3.91%. For the same molecule, the “Population Mitotic Cells (%)” value (U2OS; [3]) was 58.11% and 28.95%, the “Population Normal (%)” value (U2OS; [3]) was 100% and the “Population Pyknosed Nuclei (%)” value (U2OS; [3]) was 7.79% and 13.97%. The “Population Tubulin-Different-Phenotype (%)” value (U2OS; [3]) was 1.29% and 1.74%.

Reference: ChEMBL document CHEMBL5724801, “EUbOPEN Chemogenomics Library - Multiplex” (2024)
